This passage reports B-score results from PubChem BioAssay AID2237 (Johns Hopkins Ion Channel Center, 2010).

Hit rate of the full screen: of about 310,000 compounds, about 1,500 (0.48%) were called active.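 The calls were made as follows: active = B-score above 5 SD of library B-scores, and initial fluorescence ratio not above library mean plus 5 SD; inactive = the rest.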 Many of the other results were omitted from the sample, so actives are more common in it than they were.

Sequence of Short transient receptor potential channel 4 (Mus musculus) (Q9QUQ5 whole entry, looked up): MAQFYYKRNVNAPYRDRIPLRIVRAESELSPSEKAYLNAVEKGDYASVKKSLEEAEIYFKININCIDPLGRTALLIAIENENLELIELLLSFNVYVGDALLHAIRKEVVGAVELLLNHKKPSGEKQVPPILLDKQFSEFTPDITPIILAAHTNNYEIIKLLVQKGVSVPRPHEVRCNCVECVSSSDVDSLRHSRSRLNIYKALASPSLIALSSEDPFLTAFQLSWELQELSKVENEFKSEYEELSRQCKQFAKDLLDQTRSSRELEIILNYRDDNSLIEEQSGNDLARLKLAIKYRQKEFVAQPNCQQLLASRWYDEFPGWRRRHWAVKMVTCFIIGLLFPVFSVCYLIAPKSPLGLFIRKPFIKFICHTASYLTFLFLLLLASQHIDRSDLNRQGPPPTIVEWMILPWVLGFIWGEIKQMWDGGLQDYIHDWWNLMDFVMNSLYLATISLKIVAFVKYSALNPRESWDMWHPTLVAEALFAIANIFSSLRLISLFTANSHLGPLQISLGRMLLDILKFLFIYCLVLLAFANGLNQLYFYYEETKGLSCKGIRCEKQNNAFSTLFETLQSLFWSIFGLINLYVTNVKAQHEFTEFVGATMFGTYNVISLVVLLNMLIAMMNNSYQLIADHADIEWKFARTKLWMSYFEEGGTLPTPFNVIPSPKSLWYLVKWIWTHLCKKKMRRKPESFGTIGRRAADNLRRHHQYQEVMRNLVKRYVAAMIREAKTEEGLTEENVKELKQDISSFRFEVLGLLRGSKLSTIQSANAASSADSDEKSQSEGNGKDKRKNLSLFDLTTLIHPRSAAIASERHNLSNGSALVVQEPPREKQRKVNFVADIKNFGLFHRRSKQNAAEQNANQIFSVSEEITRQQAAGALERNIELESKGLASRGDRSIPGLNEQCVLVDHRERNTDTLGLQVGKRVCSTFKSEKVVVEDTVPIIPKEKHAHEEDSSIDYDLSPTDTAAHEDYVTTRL

The target in this assay is Short transient receptor potential channel 4 (Mus musculus) (UniProt Q9QUQ5). The experiment in a line: TRPC4 cation channel opening, calcium rise – Fluo4 calcium, HEK293 TRPC4beta/mu-opioid cells, primary screen (AID 2237).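 As to B-score: positive B-score marks a calcium rise read as TRPC4 activation.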 The settings on record: Fluo4 calcium fluorescence, at 10 µM; active compounds read high. The gist of the method:
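Incubation: 45 min room-temperature Fluo4 loading, 110 s read / System: HEK293 cells stably co-expressing mouse TRPC4beta and mu-opioid receptor / Signal: Fluo4 fluorescence, kinetic / Control set: buffer (low) and maximal DAMGO (high) / Measure: integrated baseline-normalised fluorescence ratio, converted to per-well B score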
Regarding `COc1ccc(N(CC(=O)Nc2ccc(C)cc2C)S(=O)(=O)c2ccccc2[N+](=O)[O-])c(OC)c1`, the B-score result is “inactive”. Turning to `CC1=C/C(=N\OS(=O)(=O)c2ccccc2)C=CC1=O`, the B-score entry is “inactive”. Take `COC(=O)C1CCN(C(=O)NC2CC(=O)N(c3ccc4c(c3)OCCO4)C2)CC1` (configuration not stated): the B-score result was “inactive”. In the case of `C=CCNC(=O)C12CC3CC(C1)CC(C(=O)NCC=C)(C3)C2`, the B-score result was “inactive”. As to `COc1ccccc1CCNS(=O)(=O)c1cc2c3c(c1)C(C)C(=O)N3CCC2` (configuration not stated), the B-score result was “inactive”.

Regarding `COc1ccc(C(=O)NNC(=S)NC(=O)c2ccccc2)cc1`, the B-score was 180 (active). As to `O=C(NNC(=O)C(O)c1ccccc1)NC1CCCCC1` (configuration not stated), the B-score result was “inactive”.

In the case of `Cc1ccc(OCC(=O)NCCCNC(=O)c2ccco2)cc1C`, the B-score entry is “inactive”. The same measure for `COc1ccc(C(=O)NNC(=S)NC(=O)c2ccccc2[N+](=O)[O-])cc1`: “inactive”; for `CCN(CC)CCN(C(=O)c1cc(Cl)sc1Cl)c1nc2cc3c(cc2s1)OCO3`: “inactive”; for `CC(=O)Nc1nc2ccccc2n1Cc1ccc(C)cc1`: “inactive”. As for `CCOC(=O)c1cc(C#N)c(N2CCCCC2)nc1-c1ccccc1`, the entry is “inactive”; as for `O=C(NCCc1ccccn1)c1ccc(COc2ccccc2)o1`, 120 (active). As for `CCCCN(CC)CCCNC(=O)CS(=O)(=O)Cc1nc(-c2cccc(OC)c2)oc1C`, the figure is 56 (active); as for `COC(=O)CC(=O)N1CCN(c2ccc(Cl)c(Cl)c2)CC1`, “inactive”. As to `CN(CCc1cn[nH]c1)C(=O)CC1C(=O)NCCN1Cc1cccc(Oc2ccccc2)c1` (configuration not stated), the B-score entry was “inactive”. In the case of `CCN1/C(=C\c2ccc3ccccc3[n+]2CC)Sc2cc(C)ccc21`, the B-score was 425 (active).

`O=C(NC1CCN(S(=O)(=O)c2ccc(F)cc2)CC1)c1ccccc1`: the B-score result was “inactive”.

Take `Cc1cccc(-c2nc3ccccc3c(=O)n2NC(=O)Cc2ccc(Cl)cc2)c1`: the B-score result is “inactive”. Turning to `CCOc1ccc(C(=O)NC2CCN(S(=O)(=O)CC)CC2)cc1`, the B-score result was “inactive”.

On to `CC(C)Oc1ccc(CCC(=O)NNC(=S)NCc2ccccc2)cc1`, for which the B-score was 123 (active). The same measure for `CN(C)CCNC(=O)Cc1ccc([N+](=O)[O-])cc1`: “inactive”; for `CC(=O)N1CC2(C)CN(C(C)=O)CC(C)(C1)C2=O`: “inactive”.

As to `COc1ccc(CCN2C(=O)C3CC=C(C)CC3C2=O)cc1OC` (configuration not stated), the B-score result was “inactive”. Take `CC(Oc1ccc2ccccc2c1)C(=O)NNC(=S)NC(=O)c1ccco1` (configuration not stated): the B-score is 65 (active). As for `O=C1CCCc2c1nc(-c1cccc(Cl)c1)n2O`, the B-score entry is “inactive”. `CCNS(=O)(=O)c1ccc(NC(=O)Nc2cccc(OC)c2)cc1`: the B-score is 54 (active).

Consider `CN(CCO)S(=O)(=O)c1ccc2c(c1)C(=O)c1cc(S(=O)(=O)N(C)CCO)ccc1-2`, for which the B-score result is “inactive”. `CCC(=O)Nc1nnc(S(=O)(=O)N(CC(C)C)c2ccccc2)s1`: the B-score result was “inactive”. As for `O=C(COc1cc(Cl)c(Cl)cc1Cl)NCCc1ccccn1`, the B-score is 85 (active). With `Cc1[nH]c2ccccc2c1-c1ccc(Cl)nn1`, the B-score entry was “inactive”. On to `C/C(=N/OC(=O)c1ccc(Br)cc1)c1ccc(C)cc1`, for which the B-score result was “inactive”. As to `CCOC(=O)c1ccc(NC(=O)c2c(NCc3ccccc3)[nH]c(=O)[nH]c2=O)cc1`, the B-score entry is “inactive”.

On to `CCN(c1ccccc1)S(=O)(=O)c1ccc2[nH]c(=O)[nH]c2c1`, for which the B-score result was “inactive”. For the compound `COC(=O)c1cc(S(=O)(=O)NC2CCN(Cc3ccccc3)CC2)cn1C`, the B-score entry was “inactive”.

In the case of `Cc1cc(NS(=O)(=O)c2ccc(NC(=O)C(C)Oc3cccc(C)c3C)cc2)nc(C)n1` (configuration not stated), the B-score result is “inactive”. Regarding `COc1cc(OC)cc(C(=O)N[C@H](C(=O)OCC(=O)NC(C)c2ccccc2)C(C)C)c1` (some centres not stated), the B-score was 64 (active). For `CC1(C)C2CCC13CS(=O)(=O)NC3C2` (configuration not stated), the B-score entry was “inactive”. On to `COC(=O)C1CCCCN1C(=O)c1ccc(OC2CCN(C(C)=O)CC2)c(OC)c1` (configuration not stated), for which the B-score entry was “inactive”. As for `COC(=O)N/N=C/c1c[n+]([O-])c2ccccc2[n+]1[O-]`, the B-score entry is “inactive”.

As to `NC(=O)c1cc2ccccc2o/c1=N/NC(=O)c1cccc(F)c1`, the B-score result was “inactive”. On to `CC(CN1CCCCC1)c1ccccc1` (configuration not stated), for which the B-score result is “inactive”.

For the compound `CCNS(=O)(=O)c1ccc(CCC(=O)N2CCN(c3ccc(OC)cc3)CC2)cc1`, the B-score entry was “inactive”.

As for `CC(C)N(Cc1ccccc1)C(=O)COC(=O)c1cnccn1`, the B-score entry is “inactive”. As for `O=C(NNC(=S)NCc1ccccc1)c1ccc(OC(F)F)cc1`, the B-score result is “inactive”. As for `Cc1onc(-c2ccccc2)c1C(=O)Nc1ccccc1C#N`, the entry is “inactive”; as for `Cc1onc(-c2ccccc2)c1C(=O)NNC(=S)NC(=O)c1ccc(F)cc1`, 185 (active); as for `Clc1ccc(-c2cc(-c3ccccn3)on2)c(Cl)c1`, “inactive”.

In the case of `S=C(Nc1ccc(Br)cc1Cl)NC1CCN(Cc2ccccc2)CC1`, the B-score was 57 (active). On to `COc1ccc(C)cc1N(CC(=O)N1CCCC1)S(=O)(=O)c1ccccc1`, for which the B-score entry was “inactive”. Regarding `CCCN(CCC)CCCNC(=O)CNC(=O)c1nn(-c2ccc(OC)cc2)c(=O)c2ccccc12`, the B-score was 93 (active). On to `CC(C[N+](C)(C)C)OC(N)=O` (configuration not stated), for which the B-score result is “inactive”. Turning to `CCOC(=O)C1CCCCN1Cc1ccc(OC)c(OC)c1OC` (configuration not stated), the B-score entry was “inactive”. For the compound `O=c1[nH]c(CN2CCN(S(=O)(=O)c3ccc4c(c3)OCCO4)CC2)nc2sc3c(c12)CCCC3`, the B-score result was “inactive”.

Take `CC#CC[N+](C)(C)CCCCCC`: the B-score entry was “inactive”. As to `O=C(NCCN1C(=O)S/C(=C\c2cccnc2)C1=O)c1ccc(S(=O)(=O)N2CCCC2)cc1`, the B-score entry was “inactive”. As for `c1ccc(-c2ccccc2OCCN2CCCCC2)cc1`, the entry is “inactive”; as for `O=c1c2cc(Br)ccc2nc(-c2cccc(Cl)c2)n1O`, 121 (active); as for `C/C=C(\C)C(=O)NCCN1C2=NC[C@H](Cc3ccc(O)cc3)N2C[C@@H]1Cc1ccc(OC)cc1`, “inactive”. The same measure for `C=CCN(C(=O)c1cc(C)cc(C)c1)C1(C(=O)Nc2ccccc2)CCN(C(C)C)CC1`: “inactive”; for `Cc1ccc(OCC(=O)NNC(=S)NCc2ccccc2)cc1`: “inactive”; for `COc1ccc(C(=O)NC(=S)NNC(=O)CCc2ccccc2)cc1`: 96 (active).

For `C#CCOc1ccc(/C=C2/C(=O)ON=C2C)cc1OCC`, the B-score entry is “inactive”. For the compound `Cn1c(CCNS(=O)(=O)c2ccc(F)cc2)nnc1SCc1cccnc1`, the B-score entry is “inactive”.

As for `CC(=O)c1nc2ccccc2n1Cc1ccccc1`, the B-score result is “inactive”. For the compound `COc1ccc(/C=N/N(C)C2=NS(=O)(=O)c3ccccc32)cc1OC`, the B-score entry was “inactive”. As for `COc1ccc(N2C(=O)NC(NS(=O)(=O)c3ccc(Cl)cc3)(C(F)(F)F)C2=O)cc1` (configuration not stated), the B-score result was “inactive”. Consider `O=C(COc1ccccc1Cl)N1CCCCCCC1`, for which the B-score entry is “inactive”. As to `COc1ccc(-c2nc(CS(=O)(=O)CC(=O)NCc3cccc(Br)c3)c(C)o2)cc1`, the B-score result is “inactive”. In the case of `O=C(NCCc1ccccn1)c1cccnc1Oc1ccc(Cl)cc1`, the B-score entry is “inactive”. Take `CCC1CCCCN1CCCNC(=O)c1cc2c(Cl)nc3ccccc3c2s1` (configuration not stated): the B-score result was “inactive”.

Consider `COc1ccc(-n2ncc3c(SCC(=O)NNC(C)=O)ncnc32)cc1`, for which the B-score result is “inactive”. `COCCN1C2=C(COC(C)(C)C2)C(=S)NC1c1ccccc1` (configuration not stated): the B-score was 76 (active). `OCCNCCCCOc1ccccc1F`: the B-score result is “inactive”. In the case of `O=C(CCCN=C1NS(=O)(=O)c2ccccc21)OCC(=O)c1ccc(F)c(F)c1`, the B-score is 50 (active). For `CCCCn1c(-c2cccc(C)c2)nc2cc3[nH]c(=O)c(C(C)C)nc3cc21`, the B-score entry was “inactive”.

Turning to `O=C(c1c(F)cccc1Cl)N1CCN(c2ccccn2)CC1`, the B-score entry was “inactive”. Regarding `COc1ccc(NC(=O)CC2C(=O)NC3CCCCC3N2C(=O)c2ccc(F)cc2)cc1` (configuration not stated), the B-score result is “inactive”.

On to `COC(=O)C(CC(=O)Nc1cc(C)ccc1C)Nc1ccccc1OC` (configuration not stated), for which the B-score was 69 (active).

For the compound `O=C(Nc1cccnc1)c1cc(Cl)ccc1Cl`, the B-score entry was “inactive”. The same measure for `COc1ccc(Cl)cc1NC(=O)CNc1ccccc1F`: “inactive”; for `COc1ccc(CN2CCCC(C(=O)c3ccc(Cl)cc3)C2)cc1Cn1cncn1` (configuration not stated): 48 (active). For the compound `COc1ccc(Br)cc1CN(C)CC(=O)Nc1cc([N+](=O)[O-])ccc1OC`, the B-score entry was “inactive”. Turning to `Cc1ccc(CNC(=O)Cc2cn(C)c3ccccc23)cc1`, the B-score entry is “inactive”.

Take `O=C(Nc1ccc2ccccc2c1)/C(=C/c1cccc(Br)c1)NC(=O)c1ccco1`: the B-score result is “inactive”. On to `CC1(C)CC(CNCCC(c2ccc(F)cc2)c2ccco2)CCO1` (configuration not stated), for which the B-score entry is “inactive”. For the compound `COc1ccc(NC(=O)c2cc([N+](=O)[O-])ccc2NC(=O)CNC2CCCCC2C)c(OC)c1` (configuration not stated), the B-score entry is “inactive”. As for `Cc1cc(C)cc(C(=O)N(CCc2ccccc2)C2=CC3CCC(C2)N3C)c1` (configuration not stated), the figure is 75 (active).

`Cc1cc(C)c2nc(N3CCC(C(=O)NCCN4CCOCC4)CC3)sc2c1`: the B-score entry is “inactive”. For the compound `COc1ccc(N2CCN(C(=O)c3cccs3)CC2)cc1`, the B-score result was “inactive”.

Turning to `C=CCc1ccc(OCCOc2cccc(/C=N/n3cnnc3)c2)c(OC)c1`, the B-score entry is “inactive”. For `CC1(C)C=C2[C@H]3CC[C@@H]4[C@@]5(C)CCC(=O)C(C)(C)[C@@H]5CC[C@@]4(C)[C@]3(C)CC[C@@]2(C(=O)O)CC1`, the B-score entry was “inactive”. Consider `N#CC1(NC(=O)COC(=O)CCN=C2NS(=O)(=O)c3ccccc32)CCCCC1`, for which the B-score result was “inactive”. Regarding `CCSc1nc(O)c(C(c2cccc(OC)c2)c2c(O)nc(SCC)[nH]c2=O)c(=O)[nH]1`, the B-score entry was “inactive”. As for `COc1ccc2nc(/N=C(\N)NC(=O)Nc3ccccc3)nc(C)c2c1`, the B-score result was “inactive”.

Consider `CCOc1ccc(CN2CCNC(=O)C2CC(=O)NCCCC2CCCC2)cc1` (configuration not stated), for which the B-score entry is “inactive”. With `Cc1[nH]n(-c2cccc(Cl)c2)c(=O)c1/C=N/n1c(C)nc2ccccc2c1=O`, the B-score result is “inactive”. Turning to `CC(NC(=O)C(C)(C)C)C(c1cccs1)N1CCN(Cc2ccccc2)CC1` (configuration not stated), the B-score entry was “inactive”. Consider `CN(CCc1ccccn1)C(=O)c1ccc(OC2CCN(CCc3ccccc3)CC2)cc1`, for which the B-score result is “inactive”. Consider `CCCn1c(C2CCCN2c2nc(-c3ccc(OC)cc3)cs2)nc2ccccc21` (configuration not stated), for which the B-score was 70 (active). For the compound `CCOc1ccc(N(CC(=O)NCCc2ccc(OC)cc2)S(C)(=O)=O)cc1`, the B-score entry was “inactive”. For `CCCn1nc(C(=O)N2CCCc3ccccc32)c2ccccc2c1=O`, the B-score entry is “inactive”.
